7 compounds from ChEMBL document CHEMBL1121967 (J Med Chem, 1982) can be followed below.

Where “and” joins values, the source holds several entries; their conditions need not be identical. Equal values may be shown once. Calls of active or inactive are those of the source. No cut-off for these calls is given here. Residues, ends and D or L forms follow the SMILES beside them.

Common to all, as to assay type: functional
The species named for assay [1] is Cavia porcellus. Kind of assay: Negative log of the concentration producing 50% of the maximum effect was measured in guinea pig ileum. The following applies: for Kb: Cavia porcellus, Ileum, read-out: pA2 (converted). The gist of the method:
(§1)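 Isolated helical strips of rabbit mesenteric vein, longitudinal strips of guinea pig ileum, or helical strips of guinea pig trachea, held in 10-mL baths of Krebs' solution at 37 °C gassed with 95% O2/5% CO2. Isometric tension recorded. Cumulative agonist concentrations 10⁻¹⁰ to 10⁻⁵ M. pD2 is -log concentration giving 50% of the compound's own maximum. Intrinsic activity is a fraction of SP's, and affinity is relative to SP. Values come from 10-12 determinations.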

The species entered for assay [2] is Cavia porcellus. In words: Negative log of the concentration producing 50% of the maximum effect was measured in guinea pig ileum as pA2-pA10.
The species entered for assay [3] is Oryctolagus cuniculus. In words: The intrinsic activity was measured in Rabbit mesenteric vein. The following applies: for Kb: read-out: pA2 (converted). In short, it runs like this: as §1
The species named for assay [4] is Oryctolagus cuniculus. Kind of assay: Negative log of the concentration producing 50% of the maximum effect was measured in Rabbit mesenteric vein. In short, it runs like this: as §1
Assay [5] is filed under the species Oryctolagus cuniculus. In words: Relative affinity was determined with substance P(SP) in Rabbit mesenteric vein. The gist of the method: as §1
The species named for assay [6] is Cavia porcellus. In words: Concentration producing 50% of the maximum effect was tested in guinea pig trachea; inactive. In short, it runs like this: as §1
For assay [7], the species on record is Cavia porcellus. Kind of assay: Concentration producing 50% of the maximum effect was tested in guinea pig ileum; inactive. The gist of the method:
as §1

The species entered for assay [8] is Cavia porcellus. Kind of assay: Concentration producing 50% of the maximum effect was tested in guinea pig trachea. Conditions: read-out: ED50 (the source's name). The gist of the method: as §1
The species named for assay [9] is Oryctolagus cuniculus. Kind of assay: Concentration producing 50% of the maximum effect was tested in Rabbit mesenteric vein. In short, it runs like this: as §1
For assay [10], the species on record is Cavia porcellus. In words: The intrinsic activity was measured in guinea pig ileum. The gist of the method:
as §1

The species named for assay [11] is Cavia porcellus. In words: Concentration producing 50% of the maximum effect was tested in guinea pig ileum. Conditions: read-out: ED50 (the source's name). The gist of the method: as §1
For assay [12], the species on record is Cavia porcellus. In words: The intrinsic activity was measured in guinea pig trachea. In short, it runs like this:
as §1

Assay [13] is filed under the species Cavia porcellus. Kind of assay: Relative affinity was determined with substance P(SP) in guinea pig trachea. The gist of the method: as §1
For assay [14], the species on record is Cavia porcellus. Kind of assay: Relative affinity was determined with substance P(SP) in guinea pig ileum. In short, it runs like this: as §1
Assay [15] is filed under the species Cavia porcellus. Kind of assay: Negative log of the concentration producing 50% of the maximum effect was measured in guinea pig trachea. In short, it runs like this:
as §1

The species named for assay [16] is Oryctolagus cuniculus. In words: Negative log of the concentration producing 50% of the maximum effect was measured in Rabbit mesenteric vein as pA2-pA10.

As to `CSCC[C@H](NC(=O)[C@H](CC(C)C)NC(=O)[C@H](Cc1c[nH]c2ccccc12)NC(=O)[C@H](Cc1ccccc1)NC(=O)[C@H](Cc1ccccc1)NC(=O)[C@H](CCC(N)=O)NC(=O)[C@H](CCC(N)=O)NC(=O)[C@@H]1CCCN1C(=O)[C@H](CCCCN)NC(=O)[C@@H]1CCCN1C(=O)[C@@H](N)CCCN=C(N)N)C(N)=O`, the Kb in assay [1] was 21.4 µM. Further, the “pA2 minus pA10 difference” value in assay [2] came out at 0.45.

Take `CSCC[C@H](NC(=O)[C@H](CC(C)C)NC(=O)[C@H](Cc1c[nH]c2ccccc12)NC(=O)[C@H](Cc1ccccc1)NC(=O)[C@H](Cc1c[nH]c2ccccc12)NC(=O)[C@H](CCC(N)=O)NC(=O)[C@H](CCC(N)=O)NC(=O)[C@@H]1CCCN1)C(N)=O` (H-PQQWFWLM-NH2): the pA2 in [1] was 5.65 and 5.96. Moreover, the Kb in assay [3] was 2.24 µM. The pA2-pA10 in assay [4] is reported as 1. For the same compound, in [5], the RA was <0.1. Moreover, the ED50 result in [6] and in assay [7] was “inactive” throughout. The “pA2 minus pA10 difference” value in assay [2] is 1 and 1.01.

Turning to `CSCC[C@H](NC(=O)[C@H](CC(C)C)NC(=O)CNC(=O)[C@H](Cc1ccccc1)NC(=O)[C@H](Cc1ccccc1)NC(=O)[C@@H](N)CCC(N)=O)C(N)=O` (H-QFFGLM-NH2), the results for the EC50 in [8] and in assay [11] were 0.034 µM and 0.0012 µM, respectively. Also, in assay [9], the ED50 turned out to be 0.08 µM. The pD2 came out at 8.91 in assay [1], 7.1 in assay [4] and 7.46 in assay [15]. In [3], this compound returned an Activity of 1. Besides, the Intrinsic actvity in assay [10] is 1; in [12], 1.25. For the same compound, the results for the RA in assay [5], in assay [13] and in assay [14] were 33, 507 and 146, respectively.

Regarding `CSCC[C@H](NC(=O)[C@H](Cc1c[nH]c2ccccc12)NC(=O)CNC(=O)[C@H](Cc1ccccc1)NC(=O)[C@H](Cc1ccccc1)NC(=O)[C@@H](N)CCCN=C(N)N)C(N)=O` (H-RFFGWM-NH2), the Kb in assay [1] was 9.77 µM; in assay [3], 11 µM. This compound also came in with an Activity in assay [16] of 0.69. The RA in assay [5] is <0.1. Moreover, the ED50 entry in [6] and in assay [7] was “inactive” in each case. Besides, the “pA2 minus pA10 difference” value in assay [2] amounted to 0.82.

On to `CSCC[C@H](NC(=O)[C@H](CC(C)C)NC(=O)[C@H](Cc1c[nH]c2ccccc12)NC(=O)[C@H](Cc1ccccc1)NC(=O)[C@H](Cc1ccccc1)NC(=O)[C@@H](N)CCCN=C(N)N)C(N)=O` (H-RFFWLM-NH2), for which the EC50 in assay [8] stood at 0.86 µM; in assay [11], 1.3 µM. Moreover, the ED50 in assay [9] is 0.97 µM. In addition, the figures for the pD2 in assay [1], in assay [4] and in assay [15] were 5.88, 6 and 6.06, respectively. Further, the figures for the RA in assay [5], in [13] and in [14] were 2.7, 20.3 and 0.1, respectively.

In the case of `CSCC[C@H](NC(=O)[C@H](CC(C)C)NC(=O)CNC(=O)[C@H](Cc1c[nH]c2ccccc12)NC(=O)[C@H](Cc1ccccc1)NC(=O)[C@@H](N)CCCN=C(N)N)C(N)=O` (H-RFWGLM-NH2), the EC50 is 4.2 µM in [8] and 0.36 µM in assay [11]. For the same compound, the pD2 in assay [1] is listed as 6.44; in [15], 5.38. For the same compound, in assay [10], the Intrinsic actvity came to 0.9. Moreover, in assay [12], the Activity worked out at 0.5. Also, the RA in [13] is reported as 4.2; in [14], 0.5.

Turning to `CSCC[C@H](NC(=O)[C@H](CC(C)C)NC(=O)CNC(=O)[C@H](Cc1ccccc1)NC(=O)[C@H](Cc1c[nH]c2ccccc12)NC(=O)[C@@H](N)CCCN=C(N)N)C(N)=O` (H-RWFGLM-NH2), the EC50 is 6.6 µM in [8] and 0.25 µM in [11]. Moreover, the ED50 in assay [9] stood at 2.7 µM. In addition, the pD2 in assay [1] was found to be 6.6; in [4] it was 5.56; in assay [15] it was 5.18. Moreover, in [10], the Intrinsic actvity came out at 0.9. The RA in assay [5] came to 0.9; in assay [13] it was 2.8; in assay [14], 0.7.
